From ChEMBL document CHEMBL2203050, “Synthesis, evaluation and structure-activity relationships of triazine dimers as novel antiviral agents” (Bioorg Med Chem Lett, 2012)
Activity calls are given as the source filed them. The calls are words filed in the database; no cut-off is given here.

What was measured:
[1] = tested on: Human immunodeficiency virus 1; assay: Antiviral activity against HIV1 infected in human TZM-b1 cells; type: functional, organism-based; conditions: Human immunodeficiency virus 1, TZM-b1
[2] = Selectivity index, ratio of CC50 for human TZM-b1 cells to EC50 for HIV1; type: toxicity, cell-based; conditions: read-out: Ratio CC50/EC50
[3] = Cytotoxicity against human TZM-b1 cells; type: cell-based
[4] = tested on: Human immunodeficiency virus 1; assay: Ratio of EC50 for HIV1 Ba-L harboring reverse transcriptase V106A mutant to EC50 for wild type HIV1 Ba-L; type: functional
[5] = tested on: Human immunodeficiency virus 1; assay: Antiviral activity against wild type HIV1 Ba-L; type: functional, organism-based; conditions: Human immunodeficiency virus 1, Ba-L
[6] = tested on: Human immunodeficiency virus 1; assay: Antiviral activity against HIV1 harboring reverse transcriptase VI829 L100I, K103N mutant; type: functional, organism-based
[7] = tested on: Human immunodeficiency virus 1; assay: Ratio of EC50 for HIV1 harboring reverse transcriptase VI829/Y181C mutant to EC50 for wild type HIV1 VI829
[8] = tested on: Human immunodeficiency virus 1; assay: Antiviral activity against HIV1 Ba-L harboring reverse transcriptase V106A mutant; type: functional, organism-based; conditions: Human immunodeficiency virus 1, Ba-L
[9] = tested on: Human immunodeficiency virus 1; assay: Antiviral activity against HIV1 harboring reverse transcriptase VI829/Y181C mutant; type: functional, organism-based
[10] = tested on: Human immunodeficiency virus 1; assay: Antiviral activity against HIV1 harboring reverse transcriptase VI829 mutant; type: functional, organism-based
[11] = tested on: Human immunodeficiency virus 1; assay: Ratio of EC50 for HIV1 harboring reverse transcriptase VI829 L100I, K103N mutant to EC50 for wild type HIV1 VI829
[12] = tested on: Human immunodeficiency virus 1; assay: Antiviral activity against HIV1 assessed as inhibition of viral p24 antigen production treated every 1 hr for 12 hrs by ELISA based time-of-drug addition assay; type: functional, organism-based
In short: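 TZM-bl cells (2 × 10⁴ per well) were infected with virus at 0.4 MOI, with or without compound, for 1 h. Unbound virus was washed off and fresh medium was added, with or without compound. Compound at 50–500 × EC₅₀ was then added each hour over 12 h. p24 was measured by in-house antigen-capture ELISA at 24 h, giving a single replication round. Cells plus medium and cells plus virus served as controls.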

SMILES | EC50 [1] [nM] | selectivity ratio [2] | CC50 [3] [nM] | Ratio EC50 [4] | EC50 [5] [nM] | EC50 [6] [nM] | Ratio EC50 [7] | EC50 [8] [nM] | EC50 [9] [nM] | EC50 [10] [nM] | Ratio EC50 [11] | inhibition [12]
Cc1cc(C)c(Nc2nc(Nc3ccc(C#N)cc3)nc(Nc3ccc(Nc4nc(Nc5ccc(C#N)cc5)nc(Nc5c(C)cc(C)cc5C)n4)cc3)n2)c(C)c1 | 170 | > 588 | > 100000 | – | – | – | – | – | – | – | – | –
Cc1cc(C)c(Nc2ccnc(Nc3ccc(C#N)cc3)n2)c(C)c1 [DAPIVIRINE] | – | 1440 | 2880 | 1.3 | 2 | > 1000 | 5.4 | 2.5 | 10.8 | 2 | >500 | Active
